Assay results published in paper PMC2233868 (The Journal of General Physiology, 2002).
Several values for one entry are separate records, joined by “and”; a condition that tells them apart may be missing. Identical values can stand only once. Entries after “also recorded” stand apart in the source; their conditions may differ. Like-named read-outs stand apart in the source and are kept apart here.

Key:
[1] = system: volume-regulated anion channels (VRAC); experiment: Whole cell membrane current; conditions: for effect on outward component of VRAC current / voltage dependence of VRAC block: total nucleotide concentration 1 mM; for effect on outward component of VRAC current: HTS 17%; for r = k12(0)/k10(0) / δ, electrical distance of binding site inside the channel: pooled cells; for membrane leakiness: extracellular ATP 10 mM or higher, high concentrations of ADP
[2] = system: bovine aortic endothelial cells (BAEC); conditions: disruption of the actin cytoskeleton; ref Koyama et al., 2001; cited from earlier work
[3] = system: bovine aortic endothelial cells (BAEC); experiment: HTS-induced NO production, DAF-2 fluorescence; type: cell-based
How it was run: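 NO was imaged with DAF-2 in first-subculture bovine aortic endothelial cells bathed in modified Krebs solution (1.5 mM Ca2+, pH 7.3), made hypotonic with distilled water. Fluorescence in each experiment was normalized to a reference image taken before the hypotonic challenge. n = cells examined; mean ± SEM; Student's unpaired t test, P < 0.05 significant.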

[4] = system: bovine aortic endothelial cells (BAEC); experiment: HTS-induced Ca2+ oscillations, fura-2 fluorescence; type: cell-based; conditions: HTS 40%; glibenclamide 100 μM
[5] = system: bovine aortic endothelial cells (BAEC); type: cell-based
[6] = system: prostate cancer cells; conditions: ref Sauer et al., 2000; cited from earlier work
[7] = system: VRAC currents in BC3H1 and C2C12 cells; conditions: concentrations up to 100 μM; ref Voets et al., 1997; cited from earlier work
[8] = system: large conductance anion channel (368 pS); conditions: ref Li et al., 2000; cited from earlier work
[9] = system: bovine aortic endothelial cells (BAEC); experiment: Ca2+ transients induced by exogenously applied ATP, fura-2; type: cell-based; conditions: exogenous ATP 1 μM
How it was run: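 [Ca2+]i tracked by fura-2 fluorescence using digital fluorescence microscopy at room temperature (20–25°C). Mean ± SEM; Student's unpaired t test, P < 0.05 significant.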

[10] = system: cultured ciliary epithelial cells; conditions: ref Mitchell et al., 1998; cited from earlier work
[11] = fit to simplified Eq. 2, total nucleotide 1 mM
[12] = representative data, Figs. 4 C (dashed line) and 5 B, Eq. 2
[13] = fit to Eq. 1, extracellular ATP total 1 mM
[14] = representative cell, Fig. 4 C solid line, Eq. 1
[15] = 20% HTS, 10 min, fluoxetine 1 μM, glibenclamide 100 μM, tamoxifen 10 μM, verapamil 10 μM, P < 0.01
[16] = 10 or 20 mM extracellular ADP, extracellular Cl− 2 mM

Nc1ncnc2c1ncn2[C@@H]1O[C@H](CO)[C@@H](O)[C@H]1O [adenosine]
effect on outward component of VRAC current [1]: does not inhibit

Nc1nc2c(ncn2[C@@H]2O[C@H](COP(=O)(O)OP(=O)(O)OP(=O)(O)O)[C@@H](O)[C@H]2O)c(=O)[nH]1 [GTP]
r = k12(0)/k10(0) [1, 11]: 0.70 ± 0.30
δ, electrical distance of binding site inside the channel [1, 11]: 0.41 ± 0.06
r of the fitted curve [1, 12]: 0.24
δ of the fitted curve [1, 12]: 0.44
voltage dependence of VRAC block [1]: bell-shaped voltage-dependent inhibition

Nc1ncnc2c1ncn2[C@@H]1O[C@H](COP(=O)(O)O)[C@@H](O)[C@H]1O [AMP]
voltage dependence of VRAC block [1]: weakly voltage-dependent

C=C1[C@@H](C)[C@H]2[C@H](Cc3ccccc3)NC(=O)[C@]23OC(=O)/C=C/[C@H](O)CCC[C@@H](C)C/C=C/[C@H]3[C@@H]1O [cytochalasin B]
effect on HTS-induced ATP release [2]: does not inhibit

Nc1ncnc2c1ncn2[C@@H]1O[C@H](COP(=O)(O)OP(=O)(O)OP(=O)(O)O)[C@@H](O)[C@H]1O [ATP]
activation of a VRAC-like current in isotonic solutions ([1]; exogenous ATP, isotonic solution): did not activate
membrane leakiness [1]: induced membrane leakiness
membrane potential of maximum inhibition of outward VRAC current ([1]; extracellular ATP total 1 mM, free 0.15 mM): 30–40 mV
r = k12(0)/k10(0) [1, 13]: 0.38 ± 0.08
δ, electrical distance of binding site inside the channel [1, 13]: 0.41 and 0.41 ± 0.03
r = k12(0)/k10(0) [1, 11]: 0.42 ± 0.16
δ, electrical distance of binding site inside the channel [1, 11]: 0.42 ± 0.02
r of the fitted curve [1, 14]: 0.29
δ of the fitted curve [1, 14]: 0.42
r of the fitted curve [1, 12]: 0.22
δ of the fitted curve [1, 12]: 0.43
voltage dependence of VRAC block [1]: marked voltage dependency
effect on outward component of VRAC current [1]: inhibited

COc1ccc(CCN(C)CCCC(C#N)(c2ccc(OC)c(OC)c2)C(C)C)cc1OC (centres unmarked) [verapamil]
effect on HTS-induced NO production [3]: abolished
effect on HTS-induced Ca2+ oscillations [4]: abolished
effect on HTS-induced ATP release [5, 15]: Inhibition

CC/C(=C(\c1ccccc1)c1ccc(OCCN(C)C)cc1)c1ccccc1 [tamoxifen]
effect on ATP release [6]: effective
effect on VRAC currents [7]: did not significantly inhibit
effect on large conductance anion channel [8]: activates
effect on HTS-induced ATP release [5, 15]: Inhibition

O=c1ccn([C@@H]2O[C@H](COP(=O)(O)OP(=O)(O)OP(=O)(O)O)[C@@H](O)[C@H]2O)c(=O)[nH]1 [UTP]
r = k12(0)/k10(0) [1, 11]: 0.14 ± 0.05
δ, electrical distance of binding site inside the channel [1, 11]: 0.39 ± 0.04
r of the fitted curve [1, 12]: 0.13
δ of the fitted curve [1, 12]: 0.42
voltage dependence of VRAC block [1]: bell-shaped voltage-dependent inhibition

CNCCC(Oc1ccc(C(F)(F)F)cc1)c1ccccc1 (centres unmarked) [fluoxetine]
effect on HTS-induced NO production [3]: abolished
effect on HTS-induced Ca2+ oscillations [4]: abolished
effect on HTS-induced ATP release [5, 15]: Inhibition

C[C@H]1CCC/C=C/[C@@H]2C[C@H](O)C[C@H]2[C@H](O)/C=C/C(=O)O1 [Brefeldin A, brefeldin A]
effect on HTS-induced VRAC currents ([1]; pretreated with 3 μg/ml for 2.5 h, HTS 20%, −50 mV and 100 mV): did not, however, affect
effect on HTS-induced ATP release ([5]; pretreated with 3 μg/ml for 2.5 h, HTS 20%): did not, however, affect

Nc1ncnc2c1ncn2[C@@H]1O[C@H](COP(=O)(O)OP(=O)(O)O)[C@@H](O)[C@H]1O [ADP]
effect on outward component of VRAC current in low Cl− hypotonic solution ([1]; 1 mM extracellular ADP, extracellular Cl− 2 mM): still inhibited
effect on inward current in low Cl− hypotonic solution [1, 16]: virtually no effect
effect on outward current in low Cl− hypotonic solution [1, 16]: significantly enhanced
membrane leakiness [1]: did not cause membrane leakiness
r = k12(0)/k10(0) [1, 11]: 0.23 ± 0.05
δ, electrical distance of binding site inside the channel [1, 11]: 0.48 ± 0.01
r of the fitted curve [1, 12]: 0.26
δ of the fitted curve [1, 12]: 0.40
voltage dependence of VRAC block [1]: less voltage sensitive; also recorded: bell-shaped voltage-dependent inhibition

COc1ccc(Cl)cc1C(=O)NCCc1ccc(S(=O)(=O)NC(=O)NC2CCCCC2)cc1 [glibenclamide]
effect on HTS-induced NO production [3]: abolished
effect on HTS-induced Ca2+ oscillations [4]: abolished
effect on Ca2+ transients induced by exogenously applied ATP [9]: did not affect
effect on ADP-induced outward current ([1]; 100 μM, low Cl− hypotonic solution, unpublished data): suppressed
effect on HTS-induced ATP release [5, 15]: Inhibition

O=C(O)c1cc([N+](=O)[O-])ccc1NCCCc1ccccc1 [NPPB]
effect on ATP release [6]: suppressed
effect on ATP release [10]: suppressed

Nc1ccn([C@@H]2O[C@H](COP(=O)(O)OP(=O)(O)OP(=O)(O)O)[C@@H](O)[C@H]2O)c(=O)n1 [CTP]
r = k12(0)/k10(0) [1, 11]: 0.21 ± 0.09
δ, electrical distance of binding site inside the channel [1, 11]: 0.47 ± 0.02
r of the fitted curve [1, 12]: 0.057
δ of the fitted curve [1, 12]: 0.44
voltage dependence of VRAC block [1]: bell-shaped voltage-dependent inhibition
